# Results reported in ChEMBL document CHEMBL1143864, “Design and synthesis of potent antileishmanial cycloalkylidene-substituted ether phospholipid derivatives” (J Med Chem, 2008).
# Columns and labels:
# Leishmania infantum [1] = test: Antileishmanial activity against Leishmania infantum MHOM/TN/80/IPT1/LEM235 intracellular amastigotes; format: functional, organism-based
# In short: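 THP-1 cells differentiated with retinoic acid for 3 days, infected with L. infantum promastigotes (1:4, 37 °C, 5% CO2) overnight. Free parasites removed on Histopaque 1077. Infected cells at 4 × 10^5 cells/mL mixed 1:1 with compound, 72 h at 37 °C/5% CO2. Percent infected cells counted by Giemsa microscopy; IC50 as for promastigotes.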
# THP-1 [2] = test: Cytotoxicity against human THP1 cells after 72 hrs; format: cell-based; conditions: THP-1, 72 h
# Leishmania donovani = test: Antileishmanial activity against Leishmania donovani MHOM/IN/80/DD8/LEM703 promastigotes
# Leishmania infantum [3] = test: Antileishmanial activity against Leishmania infantum MHOM/TN/80/IPT1/LEM235 promastigotes; format: functional, organism-based
# In short: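 Promastigotes grown in RPMI 1640 with 10% FCS, L-glutamine and antibiotics at 26 °C. Compounds, 65 mM stock in DMSO/ethanol 50/50, diluted 5-fold in medium (100 to 0.8 µM). Culture at 2 × 10^6 cells/mL mixed 1:1 with compound, 72 h at 26 °C. PI/SYBR-14 live/dead staining, flow cytometry, ≥10 000 cells; IC50 per Hills et al.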
# [4] = Toxicity in human erythrocytes assessed as hemolysis; format: cell-based, Erythrocyte
# In short: (§1)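 Washed erythrocytes from EDTA blood of healthy volunteers mixed 1:1 with compound in PBS (100 to 6.25 µM), 1 h at 37 °C. After centrifugation, supernatant absorbance read at 550 nm (reference 625 nm). Hemolysis % = (A − A0)/(Amax − A0) × 100, with PBS background and water as 100% lysis.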
# [5] = Toxicity in human erythrocytes assessed as hemolysis at 500 uM; format: cell-based, Erythrocyte; conditions: read-out: Activity
# [6] = Toxicity in human erythrocytes assessed as hemolysis at 100 uM; format: cell-based, Erythrocyte; conditions: read-out: Activity; in short: as §1
# THP-1 [7] = test: Cytotoxicity against human THP1 cells at 50 uM after 72 hrs; format: cell-based; conditions: thp-1, 72 h
# In short: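 THP-1 monocytes in RPMI 1640/10% FCS at 1 × 10^6 cells/mL incubated 72 h with compound (50 to 1.56 µM). Dual PI/SYBR-14 staining; alive/dead ratio by flow cytometry, excitation 488 nm, read at 545 and 645 nm. At least 10 000 cells per sample, each staining experiment repeated thrice.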
# [8] = Half life in human; format: ADME, organism-based; conditions: in vivo
SMILES,IC50 (Leishmania infantum [1]),IC50 (Leishmania donovani),IC50 (Leishmania infantum [3]),half-life [8],IC50 (THP-1 [2]),HC50 [4],hemolysis at 500 µM [5],hemolysis at 100 µM [6],Activity (THP-1 [7])
C[N+](C)(C)CCOP(=O)([O-])OCCCCC=C1CCCCCCCCC1,3.3 µM,< 3.2 µM,76.8 µM,,349 µM,> 100 µM,41.8%,2.1%,
C[N+](C)(C)CCOP(=O)([O-])OCCCCCCCCCCC=C1CCCCCCCCCCCCCC1,0.75 µM,68.2 µM,100 µM,,37.7 µM,100 µM,100%,17.7%,
C[N+](C)(C)CCOP(=O)([O-])OCCCCCC1CCCCCCCCCCCCCC1,0.7 µM,0.9 µM,1.4 µM,,> 500 µM,> 100 µM,100%,8.7%,Non-toxic
C[N+](C)(C)CCOP(=O)([O-])OCCCCCCCCCCC=C1CCCCCCCCC1,0.11 µM,1 µM,2.9 µM,,37.9 µM,> 100 µM,43%,25.5%,
C[N+]1(CCOP(=O)([O-])OCCCCCC2CCCCCCCCCCCCCC2)CCCCC1,1 µM,1 µM,2.8 µM,,333 µM,> 100 µM,80.8%,28.7%,
C[N+]1(CCOP(=O)([O-])OCCCCCC2CCCCCCCCCCCCCC2)CCOCC1,0.4 µM,1 µM,1.9 µM,,244 µM,> 100 µM,81.1%,34.8%,
C[N+](C)(C)CCOP(=O)([O-])OCCCCC=C1CCCCCCCCCCCCCC1,3.8 µM,2.3 µM,2.2 µM,,154 µM,> 100 µM,57.4%,38%,
C[N+](C)(C)CCOP(=O)([O-])OCCCCCC1CCCCCCCCC1,2.2 µM,< 3.13 µM,21.7 µM,,363 µM,> 100 µM,100%,1.7%,
CCCCCCCCCCCCCCCCOP(=O)([O-])O[C@@H]1CCCC[C@H]1[N+](C)(C)C (relative stereo),1.7 µM,71.9 µM,> 100 µM,,21.3 µM,> 100 µM,55.4%,20.4%,
C[N+](C)(C)[C@H]1CCC[C@@H]1OP(=O)([O-])OCCCCC=C1CCCCCCCCCCCCCC1 (relative stereo),0.2 µM,< 3.1 µM,< 3.1 µM,,75.4 µM,44.3 µM,100%,80.5%,
C[N+](C)(C)[C@H]1CCCC[C@@H]1OP(=O)([O-])OCCCCC=C1CCCCCCCCCCCCCC1 (relative stereo),1.6 µM,6 µM,> 100 µM,,88.5 µM,76.7 µM,100%,60.7%,
C[N+](C)(C)[C@@H]1CCCC[C@H]1OP(=O)([O-])OCCCCCCCCCCC=C1C2CC3CC(C2)CC1C3 (relative stereo),0.8 µM,16.6 µM,> 100 µM,,39.7 µM,66.6 µM,100%,66.8%,

# Second part, led by results:
IC50 (Leishmania infantum [1]),IC50 (Leishmania donovani),IC50 (Leishmania infantum [3]),half-life [8],SMILES,IC50 (THP-1 [2]),HC50 [4],hemolysis at 500 µM [5],hemolysis at 100 µM [6],Activity (THP-1 [7])
5.2 µM,41.1 µM,44.3 µM,,C[N+](C)(C)CC#CCOP(=O)([O-])OCCCCCCCCCCC=C1C2CC3CC(C2)CC1C3,75 µM,100 µM,100%,,
9.1 µM,41.6 µM,> 100 µM,,C[N+]1(C)C2CCC1CC(=CCOP(=O)([O-])OCCCCCCCCCCC=C1C3CC4CC(C3)CC1C4)C2,147 µM,61.3 µM,100%,82.3%,
3.6 µM,65.9 µM,84.5 µM,,C[N+]1(CCOP(=O)([O-])OCCCCCCCCCCC=C2CCCCCCCCCCCCCC2)CCCCC1,72.6 µM,> 100 µM,51.4%,36%,
4.4 µM,1.94 µM,1.8 µM,,C[N+]1(CCOP(=O)([O-])OCCCCC=C2CCCCCCCCCCCCCC2)CCOCC1,372 µM,> 100 µM,88.3%,45.4%,
4.1 µM,2 µM,1.7 µM,,C[N+]1(CCOP(=O)([O-])OCCCCC=C2CCCCCCCCCCCCCC2)CCCCC1,272 µM,68.4 µM,100%,71.6%,
0.9 µM,41.5 µM,50.2 µM,,C[N+]1(CCOP(=O)([O-])OCCCCCCCCCCC=C2CCCCCCCCCCCCCC2)CCOCC1,36.2 µM,> 100 µM,100%,16.9%,
3.3 µM,54.3 µM,> 100 µM,,CCCCCCCCCCCCCCCCOP(=O)([O-])O[C@@H]1CCC[C@H]1[N+](C)(C)C (relative stereo),34.1 µM,43.1 µM,100%,100%,
1.1 µM,8.6 µM,> 100 µM,,C[N+](C)(C)[C@@H]1CCC[C@H]1OP(=O)([O-])OCCCCCCCCCCC=C1CCCCC1 (relative stereo),30.7 µM,76.3 µM,100%,66.4%,
1.1 µM,16.1 µM,> 100 µM,,C[N+](C)(C)[C@@H]1CCCC[C@H]1OP(=O)([O-])OCCCCCCCCCCC=C1CCCCC1 (relative stereo),28.7 µM,59.8 µM,100%,81.6%,
0.3 µM,3.9 µM,38 µM,,C[N+](C)(C)[C@@H]1CCC[C@H]1OP(=O)([O-])OCCCCCCCCCCC=C1C2CC3CC(C2)CC1C3 (relative stereo),75 µM,> 100 µM,100%,30.8%,
6.7 µM,8.7 µM,23.9 µM,100 h,CCCCCCCCCCCCCCCCOP(=O)([O-])OCC[N+](C)(C)C [MILTEFOSINE],28.6 µM,,100%,96.1%,Toxic
